ChEMBL document CHEMBL4184298, “Development of Potent Inhibitors of Receptor Tyrosine Kinases by Ligand-Based Drug Design and Target-Biased Phenotypic Screening” (J Med Chem, 2018)
Calls of active or inactive are those of the source. The rule behind the calls is not given here.

Experiments:
Mus musculus = organism: Mus musculus; assay: Antiproliferative activity against mouse AXL-positive Breast cancer cells after 5 days by PrestoBlue assay; assay type: functional
Method in brief: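 Cell proliferation: AXL+ cells were exposed to 8-point half-log dilutions (0.03–100 μM). Viability was read with PrestoBlue reagent on day 5.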

[1] = molecular target: RAC-alpha serine/threonine-protein kinase (Homo sapiens, UniProt P31749); assay: Inhibition of AKT (unknown origin) using poly [Glu, Try] 4:1 as substrate in presence of [gamma-33P]ATP
Method in brief: (§1)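 Radiometric assay on recombinant kinase: ³³P incorporation into the kinase substrate was measured and activity was expressed relative to a DMSO control.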

[2] = molecular target: T1, Tyrosine-protein kinase receptor TYRO3 (Homo sapiens, UniProt Q06418); assay: Inhibition of wild-type human partial length TYRO3 (S497 to T814 residues) expressed in bacterial expression system using poly [Glu, Try] 4:1 as substrate in presence of [gamma-33P]ATP; method in brief: as §1
T1 sequence (Q06418 whole entry): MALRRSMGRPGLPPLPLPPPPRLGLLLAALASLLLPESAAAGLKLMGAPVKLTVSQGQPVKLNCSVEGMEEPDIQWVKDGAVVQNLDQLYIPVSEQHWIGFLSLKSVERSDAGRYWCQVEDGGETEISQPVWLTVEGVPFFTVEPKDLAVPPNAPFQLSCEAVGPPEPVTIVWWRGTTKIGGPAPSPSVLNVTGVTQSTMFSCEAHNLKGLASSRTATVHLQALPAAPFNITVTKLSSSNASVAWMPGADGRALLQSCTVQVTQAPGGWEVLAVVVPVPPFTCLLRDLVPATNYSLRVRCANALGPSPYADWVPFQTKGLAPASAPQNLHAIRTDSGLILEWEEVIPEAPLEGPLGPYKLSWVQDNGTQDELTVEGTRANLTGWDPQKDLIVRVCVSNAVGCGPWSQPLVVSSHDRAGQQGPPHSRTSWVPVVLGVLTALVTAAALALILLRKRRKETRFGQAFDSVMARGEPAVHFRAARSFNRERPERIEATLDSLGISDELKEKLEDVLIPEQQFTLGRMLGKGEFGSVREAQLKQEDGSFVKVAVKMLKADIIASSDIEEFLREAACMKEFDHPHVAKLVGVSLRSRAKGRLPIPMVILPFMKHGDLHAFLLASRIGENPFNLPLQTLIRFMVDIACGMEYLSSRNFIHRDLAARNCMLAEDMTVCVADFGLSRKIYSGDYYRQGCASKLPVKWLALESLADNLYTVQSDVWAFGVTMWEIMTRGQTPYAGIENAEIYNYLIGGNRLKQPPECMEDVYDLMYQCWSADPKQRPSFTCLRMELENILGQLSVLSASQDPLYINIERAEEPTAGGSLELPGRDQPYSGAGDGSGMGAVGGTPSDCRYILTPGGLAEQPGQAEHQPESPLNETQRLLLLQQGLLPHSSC

[3] = molecular target: Mast/stem cell growth factor receptor Kit (Homo sapiens, UniProt P10721); assay: Inhibition of wild-type human partial length KIT (I571 to D952 residues) expressed in bacterial expression system using poly [Glu, Try] 4:1 as substrate in presence of [gamma-33P]ATP; method in brief: as §1
[4] = molecular target: Hepatocyte growth factor receptor (Homo sapiens, UniProt P08581); assay: Inhibition of wild-type human partial length MET (D1010 to S1367 residues) expressed in bacterial expression system using poly [Glu, Try] 4:1 as substrate in presence of [gamma-33P]ATP; method in brief: as §1
Aurora kinase A = molecular target: T2, Aurora kinase A (Homo sapiens, UniProt O14965); assay: Inhibition of human partial length Aurora A (E122 to K401 residues) expressed in mammalian expression system using poly [Glu, Try] 4:1 as substrate in presence of [gamma-33P]ATP; method in brief: as §1
T2 sequence (O14965 whole entry): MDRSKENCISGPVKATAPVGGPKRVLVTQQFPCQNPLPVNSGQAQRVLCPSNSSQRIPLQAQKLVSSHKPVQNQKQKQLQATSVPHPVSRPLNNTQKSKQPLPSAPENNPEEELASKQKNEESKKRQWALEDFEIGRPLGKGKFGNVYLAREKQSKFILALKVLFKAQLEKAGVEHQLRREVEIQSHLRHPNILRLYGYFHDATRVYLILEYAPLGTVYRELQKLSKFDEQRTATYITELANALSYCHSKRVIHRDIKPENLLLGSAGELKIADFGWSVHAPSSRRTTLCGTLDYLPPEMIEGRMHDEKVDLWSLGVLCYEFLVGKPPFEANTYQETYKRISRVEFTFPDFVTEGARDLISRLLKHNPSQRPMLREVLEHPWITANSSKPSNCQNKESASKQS

[5] = molecular target: Serine/threonine-protein kinase mTOR (Homo sapiens, UniProt P42345); assay: Inhibition of wild-type human partial length MTOR (L1382 to W2549 residues) expressed in mammalian expression system using poly [Glu, Try] 4:1 as substrate in presence of [gamma-33P]ATP; method in brief: as §1
[6] = molecular target: Vascular endothelial growth factor receptor 2 (Homo sapiens, UniProt P35968); assay: Inhibition of wild-type human partial length VEGFR2 (R787 to P1253 residues) expressed in mammalian expression system using poly [Glu, Try] 4:1 as substrate in presence of [gamma-33P]ATP
[7] = molecular target: Proto-oncogene tyrosine-protein kinase Src (Homo sapiens, UniProt P12931); assay: Inhibition of wild-type human partial length SRC (L240 to L536 residues) expressed in bacterial expression system using poly [Glu, Try] 4:1 as substrate in presence of [gamma-33P]ATP
Sequence of Proto-oncogene tyrosine-protein kinase Src (P12931 2-536 limits assumed): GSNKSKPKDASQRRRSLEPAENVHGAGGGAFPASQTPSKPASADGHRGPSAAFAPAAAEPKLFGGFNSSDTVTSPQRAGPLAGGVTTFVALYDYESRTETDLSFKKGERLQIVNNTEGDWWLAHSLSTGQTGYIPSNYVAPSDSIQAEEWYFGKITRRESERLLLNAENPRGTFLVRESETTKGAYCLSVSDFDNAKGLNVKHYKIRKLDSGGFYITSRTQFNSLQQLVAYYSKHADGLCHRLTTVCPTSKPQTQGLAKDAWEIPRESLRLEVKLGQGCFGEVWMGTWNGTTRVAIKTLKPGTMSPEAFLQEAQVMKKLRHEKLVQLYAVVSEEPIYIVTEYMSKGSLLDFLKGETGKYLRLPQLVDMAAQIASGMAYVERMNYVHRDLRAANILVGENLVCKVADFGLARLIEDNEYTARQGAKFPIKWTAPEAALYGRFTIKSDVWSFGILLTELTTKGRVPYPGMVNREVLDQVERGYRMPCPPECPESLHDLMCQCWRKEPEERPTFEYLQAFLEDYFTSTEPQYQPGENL

Sequence of Mast/stem cell growth factor receptor Kit (P10721 whole entry, the tested form may be a part): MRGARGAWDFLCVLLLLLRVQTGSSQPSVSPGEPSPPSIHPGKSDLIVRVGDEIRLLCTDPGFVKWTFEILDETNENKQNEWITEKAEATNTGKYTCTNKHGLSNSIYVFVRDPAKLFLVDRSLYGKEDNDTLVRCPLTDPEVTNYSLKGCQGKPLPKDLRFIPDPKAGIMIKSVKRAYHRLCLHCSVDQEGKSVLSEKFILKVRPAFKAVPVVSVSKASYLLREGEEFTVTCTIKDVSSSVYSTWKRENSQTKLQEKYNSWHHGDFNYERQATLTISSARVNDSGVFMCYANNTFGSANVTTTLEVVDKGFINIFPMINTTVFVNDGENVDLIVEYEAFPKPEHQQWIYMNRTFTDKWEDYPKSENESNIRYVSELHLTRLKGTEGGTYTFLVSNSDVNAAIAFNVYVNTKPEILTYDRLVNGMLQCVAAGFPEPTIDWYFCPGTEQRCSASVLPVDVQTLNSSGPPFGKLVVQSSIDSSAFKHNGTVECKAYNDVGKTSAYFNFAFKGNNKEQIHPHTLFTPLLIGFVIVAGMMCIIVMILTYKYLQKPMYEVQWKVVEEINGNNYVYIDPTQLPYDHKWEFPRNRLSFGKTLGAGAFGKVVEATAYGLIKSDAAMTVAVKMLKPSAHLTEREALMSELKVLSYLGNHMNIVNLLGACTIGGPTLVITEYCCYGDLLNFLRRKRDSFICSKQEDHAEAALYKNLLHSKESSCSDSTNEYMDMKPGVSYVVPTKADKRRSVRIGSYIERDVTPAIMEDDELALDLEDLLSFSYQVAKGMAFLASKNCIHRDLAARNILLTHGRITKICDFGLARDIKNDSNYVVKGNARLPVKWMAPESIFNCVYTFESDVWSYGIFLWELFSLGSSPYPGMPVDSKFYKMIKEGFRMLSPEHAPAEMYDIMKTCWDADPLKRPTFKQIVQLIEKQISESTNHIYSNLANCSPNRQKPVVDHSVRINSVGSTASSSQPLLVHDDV
Sequence of Hepatocyte growth factor receptor (P08581 whole entry, the tested form may be a part): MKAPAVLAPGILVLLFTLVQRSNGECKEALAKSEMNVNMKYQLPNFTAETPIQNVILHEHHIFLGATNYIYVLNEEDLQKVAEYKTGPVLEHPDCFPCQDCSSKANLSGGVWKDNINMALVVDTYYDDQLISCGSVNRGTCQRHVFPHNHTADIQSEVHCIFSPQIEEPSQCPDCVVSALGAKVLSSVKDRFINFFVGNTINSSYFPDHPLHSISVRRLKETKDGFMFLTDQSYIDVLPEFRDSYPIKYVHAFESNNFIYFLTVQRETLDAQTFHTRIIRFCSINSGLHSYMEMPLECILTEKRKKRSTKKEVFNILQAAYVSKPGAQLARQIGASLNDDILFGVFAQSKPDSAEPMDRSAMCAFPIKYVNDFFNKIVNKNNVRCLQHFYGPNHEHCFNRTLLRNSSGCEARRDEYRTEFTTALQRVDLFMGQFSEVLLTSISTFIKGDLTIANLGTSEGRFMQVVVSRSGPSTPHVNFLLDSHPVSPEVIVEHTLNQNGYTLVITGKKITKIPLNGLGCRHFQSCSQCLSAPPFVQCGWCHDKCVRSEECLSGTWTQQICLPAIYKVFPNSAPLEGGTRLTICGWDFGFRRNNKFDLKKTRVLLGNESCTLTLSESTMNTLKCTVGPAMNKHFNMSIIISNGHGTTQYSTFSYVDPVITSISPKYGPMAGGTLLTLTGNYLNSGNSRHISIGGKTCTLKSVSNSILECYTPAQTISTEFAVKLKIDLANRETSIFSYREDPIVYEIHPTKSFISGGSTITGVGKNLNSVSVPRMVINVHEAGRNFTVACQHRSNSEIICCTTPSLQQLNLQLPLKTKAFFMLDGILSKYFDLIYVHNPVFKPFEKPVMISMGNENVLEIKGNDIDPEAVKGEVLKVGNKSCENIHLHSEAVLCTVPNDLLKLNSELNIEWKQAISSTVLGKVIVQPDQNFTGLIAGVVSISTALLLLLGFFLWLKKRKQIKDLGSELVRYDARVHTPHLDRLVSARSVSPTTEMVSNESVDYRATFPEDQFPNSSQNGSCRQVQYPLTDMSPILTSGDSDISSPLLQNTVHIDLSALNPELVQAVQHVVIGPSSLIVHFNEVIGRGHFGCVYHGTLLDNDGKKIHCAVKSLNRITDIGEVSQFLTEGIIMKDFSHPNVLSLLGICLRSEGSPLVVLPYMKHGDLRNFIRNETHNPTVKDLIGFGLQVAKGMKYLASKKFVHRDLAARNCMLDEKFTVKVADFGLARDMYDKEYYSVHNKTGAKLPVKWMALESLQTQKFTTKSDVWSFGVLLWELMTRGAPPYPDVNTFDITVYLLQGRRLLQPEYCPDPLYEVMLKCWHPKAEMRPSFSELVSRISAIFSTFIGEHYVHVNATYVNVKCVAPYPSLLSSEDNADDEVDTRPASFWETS
Sequence of RAC-alpha serine/threonine-protein kinase (P31749 whole entry): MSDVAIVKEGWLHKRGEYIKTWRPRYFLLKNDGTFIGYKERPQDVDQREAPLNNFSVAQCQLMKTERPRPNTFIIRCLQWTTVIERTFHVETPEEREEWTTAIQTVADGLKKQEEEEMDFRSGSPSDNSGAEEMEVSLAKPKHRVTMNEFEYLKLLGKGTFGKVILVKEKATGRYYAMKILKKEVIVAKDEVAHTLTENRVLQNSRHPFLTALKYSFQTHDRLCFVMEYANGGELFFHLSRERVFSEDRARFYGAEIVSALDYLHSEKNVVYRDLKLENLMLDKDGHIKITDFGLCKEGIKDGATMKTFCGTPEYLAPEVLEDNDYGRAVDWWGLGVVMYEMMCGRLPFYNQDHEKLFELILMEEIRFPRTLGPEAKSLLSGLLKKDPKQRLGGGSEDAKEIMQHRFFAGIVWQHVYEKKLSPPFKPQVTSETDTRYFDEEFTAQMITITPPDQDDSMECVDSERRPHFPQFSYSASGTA
Sequence of Vascular endothelial growth factor receptor 2 (P35968 whole entry, the tested form may be a part): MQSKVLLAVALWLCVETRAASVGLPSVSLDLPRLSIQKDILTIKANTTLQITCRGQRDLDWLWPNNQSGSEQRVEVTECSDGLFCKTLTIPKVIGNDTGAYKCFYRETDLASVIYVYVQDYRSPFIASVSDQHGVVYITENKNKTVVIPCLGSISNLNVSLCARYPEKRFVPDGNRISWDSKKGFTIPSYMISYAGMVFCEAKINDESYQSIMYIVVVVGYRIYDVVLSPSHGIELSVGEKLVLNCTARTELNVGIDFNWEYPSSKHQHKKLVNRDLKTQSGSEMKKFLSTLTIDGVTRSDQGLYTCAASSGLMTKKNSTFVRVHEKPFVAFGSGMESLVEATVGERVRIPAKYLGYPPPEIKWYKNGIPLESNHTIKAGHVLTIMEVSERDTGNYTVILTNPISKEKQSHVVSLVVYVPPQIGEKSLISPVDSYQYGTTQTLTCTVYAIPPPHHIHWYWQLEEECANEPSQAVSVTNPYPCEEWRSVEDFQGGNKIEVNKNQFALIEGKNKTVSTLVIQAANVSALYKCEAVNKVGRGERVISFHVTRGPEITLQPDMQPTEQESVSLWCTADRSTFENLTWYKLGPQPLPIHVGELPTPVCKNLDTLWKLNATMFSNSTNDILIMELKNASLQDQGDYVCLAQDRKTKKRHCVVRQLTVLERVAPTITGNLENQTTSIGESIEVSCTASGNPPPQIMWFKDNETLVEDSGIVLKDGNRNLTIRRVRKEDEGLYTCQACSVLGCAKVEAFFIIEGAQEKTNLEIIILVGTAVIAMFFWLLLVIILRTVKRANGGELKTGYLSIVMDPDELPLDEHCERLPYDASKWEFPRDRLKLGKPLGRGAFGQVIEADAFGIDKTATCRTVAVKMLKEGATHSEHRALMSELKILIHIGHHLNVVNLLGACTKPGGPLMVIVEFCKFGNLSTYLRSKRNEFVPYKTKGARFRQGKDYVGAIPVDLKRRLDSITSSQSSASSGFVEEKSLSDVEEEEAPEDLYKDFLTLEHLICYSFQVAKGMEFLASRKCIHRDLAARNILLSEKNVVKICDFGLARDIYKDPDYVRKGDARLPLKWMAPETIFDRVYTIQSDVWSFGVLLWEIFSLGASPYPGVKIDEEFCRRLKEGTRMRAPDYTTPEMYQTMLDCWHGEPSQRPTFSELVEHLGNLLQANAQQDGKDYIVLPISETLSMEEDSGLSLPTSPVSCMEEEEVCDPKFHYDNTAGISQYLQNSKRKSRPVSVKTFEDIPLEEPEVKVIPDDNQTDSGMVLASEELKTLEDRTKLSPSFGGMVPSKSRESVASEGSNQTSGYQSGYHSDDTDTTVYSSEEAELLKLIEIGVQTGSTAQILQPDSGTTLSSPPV

Compound | Activity (Mus musculus) | further results
CNc1ncc2c(-c3ccc(N4CCNCC4)nc3)nn(Cc3cn(C4CCCCC4O)nn3)c2n1 (stereo unspecified) | inactive | 
CNc1ncc2c(-c3ccc(N4CCNCC4)nc3)nn(Cc3cn(Cc4ccccc4)nn3)c2n1 | Active | IC50 [1]: > 10 µM; IC50 [2]: > 10 µM; IC50 [3]: > 10 µM; IC50 [4]: > 10 µM; IC50 (Aurora kinase A): 1.8 µM; IC50 [5]: > 10 µM; IC50 [6]: > 10 µM; IC50 [7]: 1 µM
CNc1ncc2c(-c3ccc(N4CCNCC4)nc3)nn(Cc3cn(-c4ccccc4)nn3)c2n1 | inactive | 
CNc1ncc2c(-c3ccc(N4CCNCC4)nc3)nn(Cc3cn(C4CCCC4O)nn3)c2n1 (stereo unspecified) | inactive | 
CNc1ncc2c(-c3ccc(N4CCNCC4)nc3)nn(Cc3cn(-c4ccc(Cl)cc4)nn3)c2n1 | inactive | 
CNc1ccc(-c2nn(Cc3cn(Cc4ccccc4)nn3)c3nc(NC)ncc23)cn1 | inactive | 
CNc1ncc2c(-c3cnc4[nH]ccc4c3)nn(Cc3cn(Cc4ccccc4)nn3)c2n1 | inactive | 
CNc1ncc2c(-c3ccc(N4CCNCC4)nc3)nn(Cc3cn(-c4ccc(OC)cc4)nn3)c2n1 | inactive | 
